Data taken from paper PMC9790683 (Birth Defects Research, 2022).

System: human iPS cells (HYR0103, ATCC ACS‐1007)
Assay: devTOX quickPredict
Type: cell-based
Details: cell viability, threshold 0.85, 48 hours
Outline: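 Human iPS cells exposed across a concentration range. Ornithine and cystine abundance measured, and ornithine/cystine ratio calculated at each concentration. dTP is the concentration, interpolated from the ratio response curve, where the ratio drops below a predefined developmental-toxicity threshold set from pharmaceuticals of known human teratogenicity. TP is the concentration where viability falls below the same threshold. Nominal values converted to free-medium concentration by mass-balance model.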

Row | Compound | TP
1 | CCCCCC(=O)O [HA, Hexanoic acid] | 1,022 μM
2 | CCCC(C)(C)C(=O)O [DMPA, 2,2‐Dimethylpentanoic acid] | 1,745 μM
3 | CCCCC(CC)C(=O)O (centres unmarked) [EHA, 2‐Ethylhexanoic acid] | 390 µM
4 | C=CCC(CCC)C(=O)O (centres unmarked) [4‐ene‐VPA, 2‐Propyl‐4‐pentenoic acid] | 636 µM
5 | C=CCCC(=O)O [PA, 4‐Pentenoic acid] | 719 µM

Same assay, conditions: o/c ratio, threshold 0.85, 48 hours

Row | Compound | dTP
6 | CCCCCC(=O)O [HA, Hexanoic acid] | 838 µM
7 | CCCC(C)(C)C(=O)O [DMPA, 2,2‐Dimethylpentanoic acid] | 784 µM
8 | CCCCC(CC)C(=O)O (centres unmarked) [EHA, 2‐Ethylhexanoic acid] | 399 µM
9 | C=CCC(CCC)C(=O)O (centres unmarked) [4‐ene‐VPA, 2‐Propyl‐4‐pentenoic acid] | 611 µM
10 | C=CCCC(=O)O [PA, 4‐Pentenoic acid] | 913 µM

System: not listed separately
Assay: IVIVE, rat EAD with one‐compartment PPK model
Details: oral, Css = dTP
Outline: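 Rat one-compartment population PK model assuming 100% absorption. Total clearance was hepatic plus renal (passive glomerular filtration), with inputs of plasma unbound fraction and hepatocyte Clint (predicted or experimental). Monte Carlo simulation of 10,000 individuals gave the upper 95th percentile steady-state plasma concentration. EAD was the dose giving total Css equal to the nominal dTP or Armitage-model free medium concentration.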

Row | Compound | EAD using PPK model, using nominal dTP Conc.
11 | CCCCCC(=O)O [HA, Hexanoic acid] | 2,921.8 mg/kg/day
12 | CCCC(C)(C)C(=O)O [DMPA, 2,2‐Dimethylpentanoic acid] | 936.6 mg/kg/day
13 | CCCCC(CC)C(=O)O (centres unmarked) [EHA, 2‐Ethylhexanoic acid] | 95.3 mg/kg/day
14 | C=CCC(CCC)C(=O)O (centres unmarked) [4‐ene‐VPA, 2‐Propyl‐4‐pentenoic acid] | 119.6 mg/kg/day
15 | C=CCCC(=O)O [PA, 4‐Pentenoic acid] | 947.1 mg/kg/day

Same assay, conditions: oral, Css = free medium dTP

Row | Compound | EAD using PPK model, using free medium Conc.
16 | CCCCCC(=O)O [HA, Hexanoic acid] | 2,308.2 mg/kg/day
17 | CCCC(C)(C)C(=O)O [DMPA, 2,2‐Dimethylpentanoic acid] | 505.8 mg/kg/day
18 | CCCCC(CC)C(=O)O (centres unmarked) [EHA, 2‐Ethylhexanoic acid] | 45.5 mg/kg/day
19 | C=CCC(CCC)C(=O)O (centres unmarked) [4‐ene‐VPA, 2‐Propyl‐4‐pentenoic acid] | 95.7 mg/kg/day
20 | C=CCCC(=O)O [PA, 4‐Pentenoic acid] | 931.1 mg/kg/day

System: not listed separately
Assay: IVIVE, rat EAD with httk.PBTK model
Details: oral, Cmax = dTP
Outline: (§1)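 Reverse dosimetry used the generic PBTK model from httk R package v1.8.1: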

Row | Compound | EAD using Httk.PBTK model, using nominal dTP Conc.
21 | CCCCCC(=O)O [HA, Hexanoic acid] | 652.7 mg/kg/day
22 | CCCC(C)(C)C(=O)O [DMPA, 2,2‐Dimethylpentanoic acid] | 388.3 mg/kg/day
23 | CCCCC(CC)C(=O)O (centres unmarked) [EHA, 2‐Ethylhexanoic acid] | 77.3 mg/kg/day
24 | C=CCC(CCC)C(=O)O (centres unmarked) [4‐ene‐VPA, 2‐Propyl‐4‐pentenoic acid] | 77.1 mg/kg/day
25 | C=CCCC(=O)O [PA, 4‐Pentenoic acid] | 147.7 mg/kg/day

Same assay, conditions: oral, Cmax = free medium dTP

Row | Compound | EAD using Httk.PBTK model, using free medium Conc.
26 | CCCCCC(=O)O [HA, Hexanoic acid] | 515.6 mg/kg/day
27 | CCCC(C)(C)C(=O)O [DMPA, 2,2‐Dimethylpentanoic acid] | 209.7 mg/kg/day
28 | CCCCC(CC)C(=O)O (centres unmarked) [EHA, 2‐Ethylhexanoic acid] | 36.9 mg/kg/day
29 | C=CCC(CCC)C(=O)O (centres unmarked) [4‐ene‐VPA, 2‐Propyl‐4‐pentenoic acid] | 61.7 mg/kg/day
30 | C=CCCC(=O)O [PA, 4‐Pentenoic acid] | 145.2 mg/kg/day

System: not listed separately
Assay: IVIVE, human EAD with httk.PBTK model
Details: oral
Outline: as §1

Row | Compound | EAD, Httk.PBTK model, free medium concentration | EAD, Httk.PBTK model, nominal dTP
31 | CCCCC(CC)C(=O)O (centres unmarked) [EHA, 2‐Ethylhexanoic acid] | 22.4 mg/kg/day | 47.0 mg/kg/day

System: not listed separately
Assay: IVIVE, human EAD with GastroPlus pregnancy PBPK model
Details: human pregnancy, 12 weeks gestation

Row | Compound | EAD, GP.pregancy model, Maternal plasma Cmax, free medium concentration | EAD, GP.pregancy model, Maternal plasma Cmax, nominal dTP
32 | CCCCC(CC)C(=O)O (centres unmarked) [EHA, 2‐Ethylhexanoic acid] | 6.7 mg/kg/day | 14.1 mg/kg/day

System: rat dams and fetuses
Assay: not given
Details: Sprague–Dawley, corn oil gavage, GD 6–15; ref Narotsky et al., 1994; cited from earlier work

Row | Compound | LEL: Fetal toxicity
33 | C=CCCC(=O)O [PA, 4‐Pentenoic acid] | 50 mg/kg/day

Same assay, conditions: Wistar, drinking water, GD 6–19; ref Pennanen et al. (1992); cited from earlier work

Row | Compound | LEL: Fetal toxicity | LEL: Maternal toxicity
34 | CCCCC(CC)C(=O)O (centres unmarked) [EHA, 2‐Ethylhexanoic acid] | 100 mg/kg/day | 600 mg/kg/day

Same assay, conditions: rat, oral repeat dosing, maternal and fetal LELs combined; ref Table 2 sources; cited from earlier work

Row | Compound | Developmental toxicity LEL
35 | CCCCC(CC)C(=O)O (centres unmarked) [EHA, 2‐Ethylhexanoic acid] | 100 to 600 mg/kg/day
36 | C=CCCC(=O)O [PA, 4‐Pentenoic acid] | 50 to 75 mg/kg/day

System: not given
Assay: not given
Details: across all in vitro assays (OEDall); ref OECD, 2020; cited from earlier work

Row | Compound | Range of all human OEDs reported
37 | CCCCC(CC)C(=O)O (centres unmarked) [EHA, 2‐Ethylhexanoic acid] | 0.74–901.3

Same assay, conditions: human; cited from earlier work

Row | Compound | Human OED_max fu model
38 | CCCCC(CC)C(=O)O (centres unmarked) [EHA, 2‐Ethylhexanoic acid] | 4.8 mg/kg
